Measurements as given in ChEMBL document CHEMBL1150790, “Biochemical characterization of PER-2 and genetic environment of blaPER-2” (Antimicrob Agents Chemother, 2007).
Converted amounts (≈) assume the structure as drawn.

Legend:
[1] = system: Citrobacter freundii; test: Antimicrobial activity against Citrobacter freundii 33587 isolate by agar dilution method; type: functional
Procedure, shortened: (§1)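 MICs were determined by agar dilution following CLSI guidelines, with inoculum applied by a Steers multipoint inoculator.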

[2] = system: Escherichia coli; test: Antimicrobial activity against Escherichia coli CAG12177 by agar dilution method; type: functional; procedure, shortened: as §1
[3] = system: Escherichia coli; test: Antimicrobial activity against Escherichia coli 33587-TC9 by agar dilution method; type: functional; procedure, shortened: as §1
[4] = molecular target: T1, PER-2 beta-lactamase (Citrobacter freundii, UniProt A2RP81); test: Inhibition of Citrobacter freundii PER2 beta lactamase
T1 sequence (A2RP81 whole entry): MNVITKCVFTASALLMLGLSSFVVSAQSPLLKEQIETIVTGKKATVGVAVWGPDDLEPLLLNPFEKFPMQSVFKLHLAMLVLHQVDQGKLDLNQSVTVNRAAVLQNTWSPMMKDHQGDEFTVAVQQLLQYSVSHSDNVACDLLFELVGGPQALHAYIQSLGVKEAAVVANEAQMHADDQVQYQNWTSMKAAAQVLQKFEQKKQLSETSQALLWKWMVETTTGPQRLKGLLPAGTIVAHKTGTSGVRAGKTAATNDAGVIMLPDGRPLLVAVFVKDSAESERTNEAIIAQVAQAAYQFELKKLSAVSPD
Procedure, shortened: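 Purified recombinant PER-2 was incubated with the drug plus 100 μM nitrocefin as reporter substrate in 500 μl at 30°C. Residual enzyme activity was read spectrophotometrically. Apparent Km values were derived as competitive inhibitor constants (Ki).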

[5] = molecular target: T2, PER-2 beta-lactamase (Citrobacter freundii) (UniProt A2RP81); test: Ratio of Kcat to Km of Citrobacter freundii PER2 beta lactamase relative to cephalothin
T2 sequence (whole entry): T1 sequence (A2RP81 whole entry)
Procedure, shortened: (§2)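 Purified recombinant PER-2 (E. coli BL21(DE3) expression, Q-Sepharose purification) was assayed spectrophotometrically at 30°C in 500 μl. kcat and Km came from initial steady-state rates.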

[6] = system: Alcaligenes faecalis; test: Activity of Alcaligenes faecalis PER2 beta lactamase
Procedure, shortened: (§3)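 Purified recombinant PER-2 (expressed in E. coli BL21(DE3) from pET28a(+), IPTG-induced, Q-Sepharose purified). β-Lactam hydrolysis was followed spectrophotometrically at 30°C. For good substrates, Km and kcat came from initial rates. […] For poor substrates, kcat came from complete hydrolysis time courses.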

[7] = system: Alcaligenes faecalis; test: Ratio of Kcat to Km of Alcaligenes faecalis PER2 beta lactamase; procedure, shortened: as §3
[8] = substrate: CC(=O)OCC1=C(C(=O)O)N2C(=O)[C@@H](NC(=O)Cc3cccs3)[C@H]2SC1; test: (§4) Activity of Citrobacter freundii PER2 beta lactamase
[9] = substrate: CC(C)(O/N=C(\C(=O)N[C@@H]1C(=O)N2C(C(=O)[O-])=C(C[n+]3ccccc3)CS[C@H]12)c1csc(N)n1)C(=O)O; test: as §4
[10] = substrate: CC1(C)S[C@@H]2[C@H](NC(=O)Cc3ccccc3)C(=O)N2[C@H]1C(=O)O; test: as §4
[11] = substrate: CC1(C)S[C@@H]2[C@H](NC(=O)[C@H](N)c3ccccc3)C(=O)N2[C@H]1C(=O)O; test: as §4
[12] = substrate: CCN1CCN(C(=O)N[C@@H](C(=O)N[C@@H]2C(=O)N3C(C(=O)O)=C(CSc4nnnn4C)CS[C@H]23)c2ccc(O)cc2)C(=O)C1=O; test: as §4
[13] = substrate: CCN1CCN(C(=O)N[C@@H](C(=O)N[C@@H]2C(=O)N3[C@@H]2SC(C)(C)[C@@H]3C(=O)O)c2ccccc2)C(=O)C1=O; test: as §4
[14] = substrate: CO/N=C(\C(=O)N[C@@H]1C(=O)N2C(C(=O)O)=C(COC(C)=O)CS[C@H]12)c1csc(N)n1; test: as §4
[15] = substrate: CO/N=C(\C(=O)N[C@@H]1C(=O)N2C(C(=O)O)=C(COC(N)=O)CS[C@H]12)c1ccco1; test: as §4
[16] = substrate: CO/N=C(\C(=O)N[C@@H]1C(=O)N2C(C(=O)[O-])=C(C[N+]3(C)CCCC3)CS[C@H]12)c1csc(N)n1; test: as §4
[17] = substrate: CO[C@@]1(NC(=O)Cc2cccs2)C(=O)N2C(C(=O)O)=C(COC(N)=O)CS[C@@H]21; test: as §4
[18] = substrate: C[C@@H](O)[C@H]1C(=O)N2C(C(=O)O)=C(SCCNC=N)C[C@H]12; test: as §4
[19] = substrate: C[C@H]1[C@H](NC(=O)/C(=N\OC(C)(C)C(=O)O)c2csc(N)n2)C(=O)N1S(=O)(=O)O; test: as §4
[20] = substrate: O=C(Cc1cccs1)N[C@@H]1C(=O)N2C(C(=O)O)=C(/C=C/c3ccc([N+](=O)[O-])cc3[N+](=O)[O-])CS[C@H]12; test: as §4
[21] = substrate: CC(=O)OCC1=C(C(=O)O)N2C(=O)[C@@H](NC(=O)Cc3cccs3)[C@H]2SC1; test: (§5) Ratio of Kcat to Km of Citrobacter freundii PER2 beta lactamase; procedure, shortened: as §2
[22] = substrate: CC(C)(O/N=C(\C(=O)N[C@@H]1C(=O)N2C(C(=O)[O-])=C(C[n+]3ccccc3)CS[C@H]12)c1csc(N)n1)C(=O)O; test: as §5; procedure, shortened: as §2
[23] = substrate: CC1(C)S[C@@H]2[C@H](NC(=O)Cc3ccccc3)C(=O)N2[C@H]1C(=O)O; test: as §5; procedure, shortened: as §2
[24] = substrate: CC1(C)S[C@@H]2[C@H](NC(=O)[C@H](N)c3ccccc3)C(=O)N2[C@H]1C(=O)O; test: as §5; procedure, shortened: as §2
[25] = substrate: CCN1CCN(C(=O)N[C@@H](C(=O)N[C@@H]2C(=O)N3C(C(=O)O)=C(CSc4nnnn4C)CS[C@H]23)c2ccc(O)cc2)C(=O)C1=O; test: as §5; procedure, shortened: as §2
[26] = substrate: CCN1CCN(C(=O)N[C@@H](C(=O)N[C@@H]2C(=O)N3[C@@H]2SC(C)(C)[C@@H]3C(=O)O)c2ccccc2)C(=O)C1=O; test: as §5; procedure, shortened: as §2
[27] = substrate: CO/N=C(\C(=O)N[C@@H]1C(=O)N2C(C(=O)O)=C(COC(C)=O)CS[C@H]12)c1csc(N)n1; test: as §5; procedure, shortened: as §2
[28] = substrate: CO/N=C(\C(=O)N[C@@H]1C(=O)N2C(C(=O)O)=C(COC(N)=O)CS[C@H]12)c1ccco1; test: as §5; procedure, shortened: as §2
[29] = substrate: CO/N=C(\C(=O)N[C@@H]1C(=O)N2C(C(=O)[O-])=C(C[N+]3(C)CCCC3)CS[C@H]12)c1csc(N)n1; test: as §5; procedure, shortened: as §2
[30] = substrate: C[C@H]1[C@H](NC(=O)/C(=N\OC(C)(C)C(=O)O)c2csc(N)n2)C(=O)N1S(=O)(=O)O; test: as §5; procedure, shortened: as §2
[31] = substrate: O=C(Cc1cccs1)N[C@@H]1C(=O)N2C(C(=O)O)=C(/C=C/c3ccc([N+](=O)[O-])cc3[N+](=O)[O-])CS[C@H]12; test: as §5; procedure, shortened: as §2

C[C@@H](O)[C@H]1C(=O)N2C(C(=O)O)=C(SCCNC=N)C[C@H]12 [IMIPENEM ANHYDROUS]
MIC [1]: 0.063 µg/mL (≈ 0.21 µM)
MIC [2]: ≤ 0.063 µg/mL
MIC [3]: 0.125 µg/mL (≈ 0.418 µM)
Ki [4]: 60 nM

CCn1cc(C(=O)O)c(=O)c2ccc(C)nc21 [NALIDIXIC ACID]
MIC [1]: 2 µg/mL (≈ 8.61 µM)
MIC [2]: > 128 µg/mL
MIC [3]: > 128 µg/mL

CO[C@@]1(NC(=O)Cc2cccs2)C(=O)N2C(C(=O)O)=C(COC(N)=O)CS[C@@H]21 [CEFOXITIN]
MIC [1]: 1 µg/mL (≈ 2.34 µM)
MIC [2]: ≤ 0.063 µg/mL
MIC [3]: 0.125 µg/mL (≈ 0.292 µM)
Ki [4]: 140 nM
Activity [5]: 18%

CCN1CCN(C(=O)N[C@@H](C(=O)N[C@@H]2C(=O)N3C(C(=O)O)=C(CSc4nnnn4C)CS[C@H]23)c2ccc(O)cc2)C(=O)C1=O
Activity [5]: 15%

CCN1CCN(C(=O)N[C@@H](C(=O)N[C@@H]2C(=O)N3[C@@H]2SC(C)(C)[C@@H]3C(=O)O)c2ccccc2)C(=O)C1=O [PIPERACILLIN]
MIC [1]: 256 µg/mL (≈ 495 µM)
MIC [2]: 0.063 µg/mL (≈ 0.122 µM)
MIC [3]: 256 µg/mL (≈ 495 µM)
Ki [4]: 200 nM
Activity [5]: 30%

CO/N=C(\C(=O)N[C@@H]1C(=O)N2C(C(=O)O)=C(COC(N)=O)CS[C@H]12)c1ccco1
Activity [5]: 45%

O=C(Cc1cccs1)N[C@@H]1C(=O)N2C(C(=O)O)=C(/C=C/c3ccc([N+](=O)[O-])cc3[N+](=O)[O-])CS[C@H]12
Activity [5]: 224%

CC(=O)OCC1=C(C(=O)O)N2C(=O)[C@@H](NC(=O)Cc3cccs3)[C@H]2SC1 [CEPHALOTHIN]
MIC [1]: 512 µg/mL (≈ 1290 µM)
MIC [2]: 0.5 µg/mL (≈ 1.26 µM)
MIC [3]: > 512 µg/mL
Activity [5]: 100%

CC(C)(O/N=C(\C(=O)N[C@@H]1C(=O)N2C(C(=O)[O-])=C(C[n+]3ccccc3)CS[C@H]12)c1csc(N)n1)C(=O)O [CEFTAZIDIME]
Km [6]: 806 µM
MIC [1]: 128 µg/mL (≈ 234 µM)
MIC [2]: ≤ 0.063 µg/mL
MIC [3]: > 128 µg/mL
Activity [5]: 64%
kcat/Km [7]: 30000 M⁻¹ s⁻¹

CN(C)[C@@H]1C(O)=C(C(N)=O)C(=O)[C@@]2(O)C(O)=C3C(=O)c4c(O)cccc4[C@@](C)(O)[C@H]3C[C@@H]12 [TETRACYCLINE]
MIC [1]: 0.5 µg/mL (≈ 1.13 µM)
MIC [2]: 32 µg/mL (≈ 72 µM)
MIC [3]: 32 µg/mL (≈ 72 µM)

NC[C@H]1O[C@H](O[C@H]2[C@H](O)[C@@H](O[C@H]3O[C@H](CO)[C@@H](O)[C@H](N)[C@H]3O)[C@H](N)C[C@@H]2N)[C@H](O)[C@@H](O)[C@@H]1O [KANAMYCIN]
MIC [1]: > 128 µg/mL
MIC [2]: ≤ 0.25 µg/mL
MIC [3]: > 128 µg/mL

O=C(N[C@H](CO)[C@H](O)c1ccc([N+](=O)[O-])cc1)C(Cl)Cl [CHLORAMPHENICOL]
MIC [1]: > 32 µg/mL
MIC [2]: 2 µg/mL (≈ 6.19 µM)
MIC [3]: > 32 µg/mL

C[C@H]1[C@H](NC(=O)/C(=N\OC(C)(C)C(=O)O)c2csc(N)n2)C(=O)N1S(=O)(=O)O [AZTREONAM]
MIC [1]: 256 µg/mL (≈ 588 µM)
MIC [2]: ≤ 0.016 µg/mL
MIC [3]: 256 µg/mL (≈ 588 µM)
Ki [4]: 2000 nM
Activity [5]: 18%

CO/N=C(\C(=O)N[C@@H]1C(=O)N2C(C(=O)[O-])=C(C[N+]3(C)CCCC3)CS[C@H]12)c1csc(N)n1
MIC [1]: 16 µg/mL (≈ 33.3 µM)
MIC [2]: ≤ 0.063 µg/mL
MIC [3]: 8 µg/mL (≈ 16.6 µM)
Activity [5]: 3%

CC1(C)S[C@@H]2[C@H](NC(=O)[C@H](N)c3ccccc3)C(=O)N2[C@H]1C(=O)O [AMPICILLIN]
MIC [1]: > 512 µg/mL
MIC [2]: 0.25 µg/mL (≈ 0.715 µM)
MIC [3]: > 512 µg/mL
Activity [5]: 49%

CC1(C)S[C@@H]2[C@H](NC(=O)Cc3ccccc3)C(=O)N2[C@H]1C(=O)O
Activity [5]: 18%

CO/N=C(\C(=O)N[C@@H]1C(=O)N2C(C(=O)O)=C(COC(C)=O)CS[C@H]12)c1csc(N)n1 [CEFOTAXIME]
MIC [1]: 64 µg/mL (≈ 141 µM)
MIC [2]: ≤ 0.063 µg/mL
MIC [3]: 64 µg/mL (≈ 141 µM)
Activity [5]: 113%

B1: PER-2 beta-lactamase (Citrobacter freundii), A2RP81 (protein)
chain: T1 sequence (A2RP81 whole entry)
Km [8]: 9 µM
kcat [8]: 6 s⁻¹
Km [9]: 320 µM
kcat [9]: 140 s⁻¹
Km [10]: 16 µM
kcat [10]: 2 s⁻¹
Km [11]: 38 µM
kcat [11]: 12 s⁻¹
Km [12]: 5 µM
kcat [12]: 0.5 s⁻¹
kcat [13]: 0.04 s⁻¹
Km [14]: 46 µM
kcat [14]: 34 s⁻¹
Km [15]: 21 µM
kcat [15]: 6 s⁻¹
Km [16]: 16 µM
kcat [16]: 0.39 s⁻¹
kcat [17]: < 0.001 s⁻¹
kcat [18]: < 0.001 s⁻¹
kcat [19]: 0.23 s⁻¹
Km [20]: 32 µM
kcat [20]: 48 s⁻¹
kcat/Km [21]: 670000 M⁻¹ s⁻¹
kcat/Km [22]: 430000 M⁻¹ s⁻¹
kcat/Km [23]: 120000 M⁻¹ s⁻¹
kcat/Km [24]: 350000 M⁻¹ s⁻¹
kcat/Km [25]: 100000 M⁻¹ s⁻¹
kcat/Km [26]: 200000 M⁻¹ s⁻¹
kcat/Km [27]: 760000 M⁻¹ s⁻¹
kcat/Km [28]: 300000 M⁻¹ s⁻¹
kcat/Km [29]: 20000 M⁻¹ s⁻¹
kcat/Km [30]: 120000 M⁻¹ s⁻¹
kcat/Km [31]: 1.5e+06 M⁻¹ s⁻¹
